Data set [1] in a line: Inhibition of TNFalpha-induced NFkappaB (unknown origin) activation expressed in HEK293 cells after 6 hrs by luciferase reporter gene assay. The data set is classed as cell-based. The following applies: Homo sapiens, HEK293, 6 h. A digest of the protocol: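 HEK293 cells stably transfected with luciferase reporter under multiple NF-κB response elements, seeded 2 × 10^4/well, grown 48 h in DMEM/10% FBS/2 mM glutamine. Medium replaced; cells given test substances plus human recombinant TNF-α 2 ng/mL (0.14 nM) for 6 h, lysed, frozen −80 °C overnight, luciferase luminescence read. Percent inhibition; IC50 from dilution series (top 20 μM), each tested three times, curve-fitted.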
(In general: Reporter assays use an easily measured gene product as a stand-in for the process of interest.)

For data set [2], the system named is HEK293. The experiment in a line: Inhibition of TNFalpha-induced NFkappaB (unknown origin) activation expressed in HEK293 cells at 20 uM after 6 hrs by luciferase reporter gene assay. The data set is classed as cell-based. The settings on record: Homo sapiens. The procedure, abridged:
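HEK293 cells stably carrying an NF-κB response element–luciferase construct (hygromycin-selected). Seeded 2 × 10^4/well in DMEM with 10% FBS, antibiotics and 2 mM L-glutamine, grown 48 h. Fresh medium, then samples with recombinant human TNF-α 2 ng/mL (0.14 nM) for 6 h. Cells lysed, frozen overnight at −80 °C, luciferase luminescence read, percent inhibition calculated. TPCK positive control.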

Data set [3] in a line: Cytotoxicity against human HEK293 cells assessed as cell survival at 20 uM by SRB assay. The settings on record: read-out: Survival. The data set is classed as cell-based. A digest of the protocol: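 293/NFκB-luc cells seeded 2 × 10^4/well and grown 48 h. Run in parallel with the reporter assay: fresh medium, samples plus TNF-α 2 ng/mL for 6 h. Fixed with 20% TCA at 4 °C for 30 min, stained with 0.4% SRB in 1% acetic acid for 30 min at room temperature. Dye solubilised in 10 mM Tris base (pH 10), OD read at 515 nm, percent survival calculated.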
A general note: The SRB assay estimates cell density from bound dye.

For data set [4], the system named is RAW264.7. In words: Cancer chemopreventive activity in mouse RAW264.7 cells assessed as inhibition of LPS-induced nitric oxide production at 20 ug/mL treated 30 mins before LPS challenge measured after 20 hrs by Griess reagent assay. On the technique in general: Nitrite, measured by Griess reagent, commonly stands in for NO production.
For data set [5], the system named is RAW264.7. The experiment in a line: Cancer chemopreventive activity in mouse RAW264.7 cells assessed as inhibition of LPS-induced nitric oxide production treated 30 mins before LPS challenge measured after 20 hrs by Griess reagent assay.
Data set [6] is described as follows: Cytotoxicity against mouse RAW264.7 cells assessed as cell survival at 20 ug/mL by SRB assay. In kind it is cell-based. The settings on record: read-out: Survival. A digest of the protocol: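 RAW 264.7 cells run under the NO assay conditions (30 min sample pretreatment, then 1 μg/mL LPS for 20 h). Cells fixed with 10% TCA and stained with 0.4% SRB in 1% acetic acid. Bound dye dissolved in 10 mM Tris and OD read at 515 nm.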

Data set [7] concerns HEK293. The experiment in a line: Cytotoxicity against human HEK293 cells assessed as cell survival by SRB assay. In kind it is cell-based. A digest of the protocol:
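293/NFκB-luc cells (HEK293 stably carrying NF-κB-response-element luciferase reporter) seeded 2 × 10^4/well, grown 48 h in DMEM/10% FBS; treated with samples plus TNF-α 2 ng/mL (0.14 nM) for 6 h. Then TCA-fixed (20%, 4 °C, 30 min), stained 0.4% SRB in 1% acetic acid, dye solubilized in 10 mM Tris base pH 10; OD 515 nm; percent survival at 20 μM.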

`CC1=C(C)C(=O)O[C@@H]([C@](C)(O)[C@@]2(O)CC[C@]3(O)[C@@H]4CC=C5C=CCC(=O)[C@]5(C)[C@H]4CC[C@]23C)C1` [WITHACOAGULIN I]: the results for the IC50 (in data set [1]; with RAW264.7 [5]) were 8.8 µM and 29 µM, respectively. The molecule further yielded an inhibition in the data set on HEK293 [2] of 89.9%. In data set [3], the viability at 20 µM was 89.4%. Moreover, the inhibition at 20 µg/mL in the data set on RAW264.7 [4] worked out at 69.8%. Further, in data set [6], the viability at 20 ug/mL came to 100%.

Take `CC1=C(C)C(=O)O[C@@H]([C@](C)(O)[C@]2(O)CC[C@@]3(O)[C@@H]4CC=C5CC=CC(=O)[C@]5(C)[C@H]4CC[C@]23C)C1` [WITHANOLIDE F]: the results for the IC50 (in data set [1]; in the data set with RAW264.7 [5]) were 5.7 µM and 10.9 µM, respectively. The molecule further came in with an inhibition in the data set with HEK293 [2] of 90.8%. In addition, in data set [3], the viability at 20 µM was 100%. In addition, in the data set on RAW264.7 [4], the inhibition at 20 µg/mL is 84.6%. Moreover, the viability at 20 ug/mL in data set [6] amounted to 100%.

For `CC1=C(CO)C(=O)O[C@@H]([C@](C)(O)[C@]2(O)CC[C@@]3(O)[C@@H]4CC=C5CC=CC(=O)[C@]5(C)[C@H]4CC[C@]23C)C1`, the IC50 came to 1.6 µM in data set [1] and 6.9 µM with RAW264.7 [5]. Moreover, the inhibition in the data set with HEK293 [2] worked out at 90.1%. Also, the viability at 20 µM in data set [3] was 88.6%. Also, the inhibition at 20 µg/mL in the data set with RAW264.7 [4] was found to be 95.1%. Also, the viability at 20 ug/mL in data set [6] amounted to 100%.

As to `CC1=C(CO)C(=O)O[C@@H]([C@](C)(O)[C@@]2(O)CC=C3[C@@H]4CC=C5CC=CC(=O)[C@]5(C)[C@H]4CC[C@@]32C)C1` [WITHACOAGULIN H], the IC50 is 5 µM in data set [1] and 3.1 µM with RAW264.7 [5]. The inhibition in the data set with HEK293 [2] was 98.3%. In addition, the viability at 20 µM in data set [3] is 90.3%. Moreover, the inhibition at 20 µg/mL in the data set with RAW264.7 [4] is 100%. Further, the viability at 20 ug/mL in data set [6] was 70.4%.

In the case of `CC1=C(CO)C(=O)O[C@@H]([C@](C)(O)[C@H]2CC=C3[C@@H]4CC=C5CC=CC(=O)[C@]5(C)[C@H]4CC[C@@]32C)C1`, the IC50 stood at 12.4 µM in data set [1] and 38.2 µM in the data set with RAW264.7 [5]. The same molecule gave an inhibition in the data set on HEK293 [2] of 88.6%. Also, the viability at 20 µM in data set [3] came out at 48.3%. Moreover, the inhibition at 20 µg/mL with RAW264.7 [4] worked out at 76.3%. Moreover, the viability at 20 ug/mL in data set [6] was 100%.

Turning to `CC1=C(C)C(=O)O[C@@H]([C@](C)(O)C2=CC[C@@]3(O)[C@@H]4CC=C5CC=CC(=O)[C@]5(C)[C@H]4CC[C@]23C)C1`, the values for the IC50 (in data set [1]; in the data set with RAW264.7 [5]) were 5.7 µM and 10.4 µM, respectively. The inhibition in the data set with HEK293 [2] worked out at 90.2%. For the same molecule, the viability at 20 µM in data set [3] is 100%. Moreover, the inhibition at 20 µg/mL in the data set with RAW264.7 [4] is 69.1%. Further, the viability at 20 ug/mL in data set [6] is 100%.

For `CC1=C(CO)C(=O)O[C@@H]([C@](C)(O)[C@H]2CC[C@@]3(O)[C@@H]4CC=C5CC=CC(=O)[C@]5(C)[C@H]4CC[C@]23C)C1`, inhibition in data set [1] was half-maximal at 7 µM (IC50). The same molecule registered an inhibition in the data set on HEK293 [2] of 92.8%. Moreover, the viability at 20 µM in data set [3] was 100%. Further, the inhibition at 20 µg/mL in the data set with RAW264.7 [4] was 31.4%. Further, the viability at 20 ug/mL in data set [6] stood at 100%.

With `CC1=C(CO)C(=O)O[C@@H]([C@](C)(O)[C@@]2(O)CC[C@H]3[C@@H]4CC=C5CC=CC(=O)[C@]5(C)[C@H]4CC[C@@]32C)C1` [WITHACOAGULIN G], the IC50 in data set [1] was 11.8 µM; with RAW264.7 [5], 1.9 µM. This molecule came in with an inhibition in the data set with HEK293 [2] of 90.1%. For the same molecule, in data set [3], the viability at 20 µM is 93.2%. In the data set on RAW264.7 [4], the inhibition at 20 µg/mL stood at 100%. Besides, the viability at 20 ug/mL in data set [6] was 96.7%.

On to `Cc1ccc(S(=O)(=O)N[C@@H](Cc2ccccc2)C(=O)CCl)cc1` [TPCK], for which the IC50 in data set [1] is 10.8 µM; with HEK293 [7] it was 3.8 µM.

In the case of `CC1=C(C)C(=O)O[C@@H]([C@](C)(O)[C@H]2CC[C@@]3(O)[C@@H]4CC=C5CC=CC(=O)[C@]5(C)[C@H]4CC[C@]23C)C1`, the IC50 was determined as 12.3 µM in data set [1] and 37.5 µM in the data set with RAW264.7 [5]. In addition, the inhibition with HEK293 [2] worked out at 86.9%. The viability at 20 µM in data set [3] was determined as 71.9%. Moreover, in the data set with RAW264.7 [4], the inhibition at 20 µg/mL was determined as 88.5%. Besides, the viability at 20 ug/mL in data set [6] came to 100%.

`Cc1ccc(S(=O)(=O)/C=C/C#N)cc1`: the midpoint of inhibition in data set [1], the IC50, lay at 5 µM.

Usually IC50 stands for the point on the concentration scale where inhibition reaches its midpoint. By inhibition is commonly meant the share of the control response that was lost under treatment.

These data come from ChEMBL document CHEMBL2331521, “Biologically active withanolides from Withania coagulans” (J Nat Prod, 2013).
